ChEMBL document CHEMBL4346701, “Synthesis and biological evaluation of tryptophan-derived rhodanine derivatives as PTP1B inhibitors and anti-bacterial agents” (Eur J Med Chem, 2019)
Activity calls are given as the source filed them. No cut-off for these calls is given here.

Columns and labels:
[1] = biological target: T1, Tyrosine-protein phosphatase non-receptor type 2 (Homo sapiens, UniProt P17706); test: Inhibition of human recombinant GST-tagged TCPTP (catalytic domain […] residues) expressed in Escherichia coli BL21 (DE3) using pNPP as substrate measured for 2 mins by colorimetric analysis
T1 sequence (P17706 whole entry): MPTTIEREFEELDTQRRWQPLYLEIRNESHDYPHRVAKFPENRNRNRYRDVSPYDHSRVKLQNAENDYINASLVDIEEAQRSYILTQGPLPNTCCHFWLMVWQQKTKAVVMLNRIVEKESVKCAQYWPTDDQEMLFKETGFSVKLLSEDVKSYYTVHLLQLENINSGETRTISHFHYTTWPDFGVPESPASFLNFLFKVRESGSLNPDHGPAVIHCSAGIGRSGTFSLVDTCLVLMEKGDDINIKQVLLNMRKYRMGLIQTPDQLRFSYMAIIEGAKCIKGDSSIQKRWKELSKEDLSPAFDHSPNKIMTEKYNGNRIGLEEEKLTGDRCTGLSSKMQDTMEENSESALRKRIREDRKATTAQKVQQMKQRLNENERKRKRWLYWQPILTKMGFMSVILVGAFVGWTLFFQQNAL

[2] = biological target: T2, Tyrosine-protein phosphatase non-receptor type 11 (Homo sapiens, UniProt Q06124); test: Inhibition of human recombinant GST-tagged SHP2 (catalytic domain […] residues) expressed in Escherichia coli BL21 (DE3) using pNPP as substrate measured for 2 mins by colorimetric analysis
T2 sequence (Q06124 whole entry): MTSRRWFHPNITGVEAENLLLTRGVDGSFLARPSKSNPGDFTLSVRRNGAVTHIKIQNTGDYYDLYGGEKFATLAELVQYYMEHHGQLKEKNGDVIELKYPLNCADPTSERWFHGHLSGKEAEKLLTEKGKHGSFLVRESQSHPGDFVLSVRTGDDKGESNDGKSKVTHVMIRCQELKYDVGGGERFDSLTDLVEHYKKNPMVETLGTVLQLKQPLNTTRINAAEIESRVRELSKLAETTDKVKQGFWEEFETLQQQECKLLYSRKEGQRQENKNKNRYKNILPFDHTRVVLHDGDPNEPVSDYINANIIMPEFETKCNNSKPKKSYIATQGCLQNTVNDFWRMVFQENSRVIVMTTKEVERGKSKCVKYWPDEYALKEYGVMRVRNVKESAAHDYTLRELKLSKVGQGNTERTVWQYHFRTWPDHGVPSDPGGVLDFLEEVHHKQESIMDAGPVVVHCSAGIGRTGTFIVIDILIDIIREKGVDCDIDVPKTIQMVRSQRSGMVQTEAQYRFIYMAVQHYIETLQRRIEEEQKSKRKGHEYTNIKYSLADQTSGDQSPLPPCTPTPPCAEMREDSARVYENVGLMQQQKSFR
In short: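 pNPP hydrolysis assay. IC50 was derived by regression analysis and given as mean ± SD of three replications.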

[3] = biological target: T3, Receptor-type tyrosine-protein phosphatase F (Homo sapiens, UniProt P10586); test: Inhibition of human recombinant GST-tagged LAR (catalytic domain 1275 to 1613 residues) expressed in Escherichia coli BL21 (DE3) using pNPP as substrate at 20 ug/ml measured for 2 mins by colorimetric analysis
In short: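 Single-concentration screen at 20 µg/mL in the pNPP phosphatase assay.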

Staphylococcus aureus = test: Potency index, ratio of MIC of gatifloxacin to MIC of compound for antibacterial activity against Staphylococcus aureus KCTC503 assessed as reduction in bacterial cell growth incubated for 24 hrs by ELISA; type: functional
[4] = biological target: T4, Tyrosine-protein phosphatase non-receptor type 1 (Homo sapiens) (UniProt P18031); test: Potency index, ratio of IC50 of oleanolic acid to IC50 of compound inhibition of human recombinant GST-tagged PTP1B expressed in Escherichia coli BL21 (DE3) using pNPP as substrate measured for 2 mins by colorimetric analysis
T4 sequence (whole entry): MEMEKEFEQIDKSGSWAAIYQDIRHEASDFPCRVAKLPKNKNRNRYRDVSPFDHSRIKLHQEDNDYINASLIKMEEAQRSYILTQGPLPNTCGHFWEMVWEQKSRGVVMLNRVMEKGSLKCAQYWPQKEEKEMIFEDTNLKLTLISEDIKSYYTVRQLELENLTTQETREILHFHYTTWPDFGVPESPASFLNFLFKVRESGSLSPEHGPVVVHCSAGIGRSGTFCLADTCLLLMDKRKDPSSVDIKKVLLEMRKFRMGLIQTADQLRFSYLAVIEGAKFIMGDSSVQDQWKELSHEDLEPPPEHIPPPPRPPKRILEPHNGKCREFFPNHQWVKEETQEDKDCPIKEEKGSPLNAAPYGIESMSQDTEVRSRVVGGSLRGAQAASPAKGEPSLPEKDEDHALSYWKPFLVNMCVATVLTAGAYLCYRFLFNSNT

[5] = biological target: T3, Receptor-type tyrosine-protein phosphatase F; test: Inhibition of human recombinant GST-tagged LAR (catalytic domain 1275 to 1613 residues) expressed in Escherichia coli BL21 (DE3) using pNPP as substrate measured for 2 mins by colorimetric analysis
[6] = biological target: T4, Tyrosine-protein phosphatase non-receptor type 1 (Homo sapiens); test: Inhibition of human recombinant GST-tagged PTP1B expressed in Escherichia coli BL21 (DE3) using pNPP as substrate incubated for 4 to 16 mins and measured for 2 mins by colorimetric analysis; conditions: TDE = time-dependent effect
In short: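 pNPP used as the phosphatase substrate, with the enzyme assay following earlier published work. IC50 obtained by regression analysis and reported as mean ± SD of three replications.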

[7] = biological target: T4, Tyrosine-protein phosphatase non-receptor type 1 (Homo sapiens); test: Competitive inhibition of human recombinant GST-tagged PTP1B expressed in Escherichia coli BL21 (DE3) using pNPP as substrate assessed as increase in Km value measured for 2 mins by colorimetric analysis
[8] = biological target: T4, Tyrosine-protein phosphatase non-receptor type 1 (Homo sapiens); test: Competitive inhibition of human recombinant GST-tagged PTP1B expressed in Escherichia coli BL21 (DE3) using pNPP as substrate assessed as unchanged Vmax value measured for 2 mins by colorimetric analysis
[9] = biological target: T5, Tyrosine-protein phosphatase non-receptor type 1 (Homo sapiens, UniProt P18031); test: Competitive inhibition of human recombinant GST-tagged PTP1B expressed in Escherichia coli BL21 (DE3) using pNPP as substrate assessed as inhibitor constant measured for 2 mins by colorimetric analysis
T5 sequence (P18031 whole entry): T4 sequence (whole entry)

T3 sequence (P10586 whole entry, the tested form may be a part): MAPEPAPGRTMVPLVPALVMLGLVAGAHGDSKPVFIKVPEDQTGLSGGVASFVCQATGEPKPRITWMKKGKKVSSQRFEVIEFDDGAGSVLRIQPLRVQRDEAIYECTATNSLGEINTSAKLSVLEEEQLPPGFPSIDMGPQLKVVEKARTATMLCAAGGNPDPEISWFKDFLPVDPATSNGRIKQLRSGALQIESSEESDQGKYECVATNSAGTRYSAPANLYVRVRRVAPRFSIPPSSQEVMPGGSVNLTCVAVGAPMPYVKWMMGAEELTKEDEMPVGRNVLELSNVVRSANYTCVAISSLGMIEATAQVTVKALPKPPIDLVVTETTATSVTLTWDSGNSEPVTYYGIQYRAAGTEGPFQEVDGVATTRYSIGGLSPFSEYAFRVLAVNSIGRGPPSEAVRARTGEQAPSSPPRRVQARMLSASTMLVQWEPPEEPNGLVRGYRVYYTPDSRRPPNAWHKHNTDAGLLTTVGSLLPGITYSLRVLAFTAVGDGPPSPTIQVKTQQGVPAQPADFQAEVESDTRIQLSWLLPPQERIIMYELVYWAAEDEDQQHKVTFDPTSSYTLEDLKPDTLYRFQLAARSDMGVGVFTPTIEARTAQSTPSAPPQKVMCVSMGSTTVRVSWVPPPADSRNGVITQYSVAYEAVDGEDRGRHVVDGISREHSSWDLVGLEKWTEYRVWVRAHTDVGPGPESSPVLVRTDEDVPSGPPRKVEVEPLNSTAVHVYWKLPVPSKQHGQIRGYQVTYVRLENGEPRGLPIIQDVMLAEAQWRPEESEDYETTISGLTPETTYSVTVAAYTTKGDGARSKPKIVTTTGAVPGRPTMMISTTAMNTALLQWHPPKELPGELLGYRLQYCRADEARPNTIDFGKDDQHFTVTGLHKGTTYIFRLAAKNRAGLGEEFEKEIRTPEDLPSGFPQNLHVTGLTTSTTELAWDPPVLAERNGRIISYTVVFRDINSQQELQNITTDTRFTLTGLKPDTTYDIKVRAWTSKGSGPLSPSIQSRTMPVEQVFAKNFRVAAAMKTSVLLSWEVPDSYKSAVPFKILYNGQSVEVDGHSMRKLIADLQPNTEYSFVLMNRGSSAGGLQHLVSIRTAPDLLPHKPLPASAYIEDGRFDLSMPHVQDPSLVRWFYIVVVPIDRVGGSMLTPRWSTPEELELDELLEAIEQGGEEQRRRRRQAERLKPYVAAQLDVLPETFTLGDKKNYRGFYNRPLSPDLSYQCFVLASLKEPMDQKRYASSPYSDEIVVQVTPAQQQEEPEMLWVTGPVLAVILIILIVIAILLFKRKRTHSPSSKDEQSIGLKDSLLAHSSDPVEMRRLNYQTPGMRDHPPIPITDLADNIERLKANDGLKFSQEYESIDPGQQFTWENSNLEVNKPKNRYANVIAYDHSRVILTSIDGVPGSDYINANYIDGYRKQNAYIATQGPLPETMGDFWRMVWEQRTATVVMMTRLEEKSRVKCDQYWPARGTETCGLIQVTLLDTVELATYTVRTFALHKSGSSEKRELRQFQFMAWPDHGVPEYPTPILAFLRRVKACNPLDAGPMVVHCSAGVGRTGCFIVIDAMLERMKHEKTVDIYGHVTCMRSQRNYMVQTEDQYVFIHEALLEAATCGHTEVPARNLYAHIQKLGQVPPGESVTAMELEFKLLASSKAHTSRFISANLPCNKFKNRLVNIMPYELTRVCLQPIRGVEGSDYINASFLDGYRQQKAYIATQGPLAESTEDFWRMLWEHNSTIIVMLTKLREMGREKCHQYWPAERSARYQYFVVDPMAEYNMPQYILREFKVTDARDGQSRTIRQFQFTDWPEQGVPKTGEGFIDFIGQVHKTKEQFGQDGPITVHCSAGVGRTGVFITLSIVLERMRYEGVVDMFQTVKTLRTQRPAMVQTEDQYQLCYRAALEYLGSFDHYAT

| SMILES | IC50 [1] [nM] | IC50 [2] [nM] | inhibition [3] | Ratio (Staphylococcus aureus) | Ratio IC50 [4] | IC50 [5] [nM] | inhibition [6] | inhibition [7] | inhibition [8] | Ki [9] [nM] |
| --- | --- | --- | --- | --- | --- | --- | --- | --- | --- | --- |
| Cc1ccc(COc2ccc3cc(/C=C4\SC(=S)N(C(Cc5c[nH]c6ccccc56)C(=O)O)C4=O)ccc3c2)cc1 (stereo not given) | 1690 | 5810 | inactive | 2 |  |  |  |  |  |  |
| O=C(O)C(Cc1c[nH]c2ccccc12)N1C(=O)/C(=C/c2ccc3cc(OCc4ccc(Br)cc4)ccc3c2)SC1=S (stereo not given) | 780 | 3800 |  |  | 8 | 29100 | Tde | Active | Active | 70 |
| O=C(O)C(Cc1c[nH]c2ccccc12)N1C(=O)/C(=C/c2ccc3cc(OCc4ccc(Cl)cc4Cl)ccc3c2)SC1=S (stereo not given) | 1830 | 6930 | inactive |  |  |  |  |  |  |  |
